Measured values: ChEMBL document CHEMBL1128190, “Inhibition of E-selectin-, ICAM-1-, and VCAM-1-mediated cell adhesion by benzo[b]thiophene-, benzofuran-, indole-, and naphthalene-2-carboxamides: identification of PD 144795 as an antiinflammatory agent” (J Med Chem, 1995)

Legend:
[1] = Inhibitory activity against E-Selectin mediated cell adhesion in Human umbilical endothelial cell culture, by using HUVEC surface expression assay at 50 uM; format: functional
In short: (§1)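 Confluent HUVECs were given compound 30 min before TNF-α (140 U/mL final), then incubated 4 h at 37 °C. Cells were formalin-fixed and surface E-selectin detected by cell ELISA (mouse anti-E-selectin 0.5 μg/mL, peroxidase anti-mouse IgG), with absorbance at 414 nm. Unstimulated background was subtracted and results given as % inhibition versus vehicle. IC50 came from linear regression; average of two assays, each in triplicate.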

[2] = The compound was tested for cell adhesion by measuring the inhibitory concentration against Human umbilical vein endothelial cell (HUVEC) activation, using Na51CrO4 as radioligand at 50 uM; format: functional
[3] = Inhibitory activity against intercellular adhesion molecule (ICAM)-1 mediated cell adhesion in Human umbilical endothelial cell culture, by using HUVEC surface expression assay at 50 uM; format: functional
In short: (§2)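 HUVECs were pretreated with compound for 30 min, then stimulated with TNF-α (140 U/mL final) for 4 h at 37 °C. After formalin fixation, surface ICAM-1 was measured by cell ELISA (mouse anti-ICAM-1 0.5 μg/mL, peroxidase anti-mouse IgG), with absorbance at 414 nm. Unstimulated background was subtracted and results given as % inhibition versus vehicle. IC50 came from linear regression; average of two triplicate assays.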

Rattus norvegicus [4] = test: Inhibitory activity against Mycobacterium-induced foot-pad edema(MFE)at 50 mg/kg; format: functional
[5] = Cell adhesion measured using the inhibitory concentration against Human umbilical vein endothelial cell (HUVEC) activation, with Na51CrO4 as radioligand at 100 uM; format: functional
In short: (§3)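 Confluent second-passage HUVEC monolayers were stimulated with TNF-α (200 U/mL) for 4 h with or without compound at 100 μM, then washed. Fresh human neutrophils labelled with Na⁵¹CrO₄ (5 × 10⁵) were added for 30 min at 37 °C. Non-adherent cells were aspirated and adherent cells lysed in NH₄OH; lysates were γ-counted. Results are % inhibition of TNF-stimulated adherence, triplicate. IC50 came from linear regression at 33.3–1.0 μM.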

[6] = The compound was tested for cell adhesion by measuring the inhibitory concentration against Human umbilical vein endothelial cell (HUVEC) activation, using Na51CrO4 as radioligand at 100 uM; format: functional; in short: as §3
Rattus norvegicus [7] = test: Inhibitory activity against Mycobacterium-induced foot-pad edema(MFE) at 50 mg/kg; format: functional
[8] = Inhibitory activity against intercellular adhesion molecule (ICAM)-1 mediated cell adhesion in Human umbilical endothelial cell culture, by using HUVEC surface expression assay.; format: functional, cell-based; in short: as §2
[9] = Inhibitory activity against E-Selectin mediated cell adhesion in Human umbilical endothelial cell culture, by using HUVEC surface expression assay.; format: functional, cell-based; in short: as §1
[10] = The compound was tested for cell adhesion by measuring the inhibitory concentration against Human umbilical vein endothelial cell (HUVEC) activation, using Na51CrO4 as radioligand.; format: functional, cell-based
[11] = The compound was tested for inhibitory activity against intercellular adhesion molecule (ICAM)-1 mediated cell adhesion in Human umbilical endothelial cell culture, by using HUVEC surface expression assay.; format: functional, cell-based
In short: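 HUVECs were pretreated with compound for 30 min, then stimulated with TNF-α (140 U/mL final) for 4 h at 37 °C. Unstimulated background was subtracted and results given as % inhibition versus vehicle. IC50 came from linear regression; average of two triplicate assays.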

[12] = The compound was tested for inhibitory activity against intercellular adhesion molecule (ICAM)-1 mediated cell adhesion in Human aortic endothelial cell culture, by using HAEC surface expression assay at 50 uM; format: functional
In short: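 Confluent human aortic endothelial cells were incubated with TNF-α (250 U/mL) and compound (0.005% DMSO final) for 18 h. Cells were formalin-fixed and probed with anti-ICAM-1 mAb (2 h, 37 °C), then peroxidase anti-mouse IgG (1 h) and colour reagent (15 min). Read-out was OD414.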

[13] = The compound was tested for inhibitory activity against E-Selectin mediated cell adhesion in Human umbilical endothelial cell culture, by using HUVEC surface expression assay.; format: functional, cell-based
In short: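 Confluent HUVECs were given compound 30 min before TNF-α (140 U/mL final), then incubated 4 h at 37 °C. Unstimulated background was subtracted and results given as % inhibition versus vehicle. IC50 came from linear regression; average of two assays, each in triplicate.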

[14] = The compound was tested for cell adhesion by measuring the inhibitory concentration against Human umbilical vein endothelial cell (HUVEC) activation, using calcein-AM as radioligand at 100 uM; format: functional
[15] = The compound was tested for cell adhesion by measuring the inhibitory concentration against Human umbilical vein endothelial cell (HUVEC) activation, using calcein-AM radioligand at 100 uM; format: functional
[16] = The compound was tested for cell adhesion by measuring the inhibitory concentration against Human umbilical vein endothelial cell (HUVEC) activation, using calcein-AM as radioligand at 33 uM; format: functional
[17] = The compound was tested for inhibitory activity against vascular cell adhesion molecule (VCAM)-1 mediated cell adhesion in Human aortic endothelial cell culture, by using HAEC surface expression assay at 50 uM; format: functional
In short: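 Human aortic endothelial cells at confluence were incubated with TNF-α (250 U/mL) and compound (0.005% DMSO final) for 18 h, then formalin-fixed. Cells were probed with anti-VCAM-1 mAb (2 h, 37 °C), then biotin anti-mouse IgG+IgM F(ab)₂ (1 h), then [¹²⁵I]streptavidin (15 min, 4 °C). NaOH digests were counted.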

[18] = cell adhesion assay; measuring the inhibitory concentration against Human umbilical vein endothelial cell (HUVEC) activation, using Na51CrO4 as radioligand at 100 uM; format: functional; conditions: in the assay text read “calcein-AM” for “Na51CrO4”
[19] = The compound was tested for inhibitory activity against intercellular adhesion molecule (ICAM)-1 mediated cell adhesion in Human aortic endothelial cell culture, by using HAEC surface expression assay at 50 micro M
[20] = The compound was tested for inhibitory activity against vascular cell adhesion molecule (VCAM)-1 mediated cell adhesion in Human aortic endothelial cell culture, by using HAEC surface expression assay at 50 micro M

Compound: COc1ccc2c(c1)c(OC(C)C)c(C(N)=O)[s+]2[O-] (stereo not given) [listing 1 of 2 here]
- inhibition at 50 µM [1]: 25%
- inhibition at 50 µM [2]: 20%
- inhibition at 50 µM [3]: 24%
- inhibition in vivo at 50 mg/kg (Rattus norvegicus [4]): 5%

Compound: CC(C)Oc1c(C(N)=O)sc2ccc([N+](=O)[O-])cc12
- inhibition at 100 µM [5]: 40%

Compound: CCNC(=O)c1c(OC(C)C)c2cc(OC)ccc2[s+]1[O-] (stereo not given)
- inhibition at 100 µM [6]: 36%

Compound: COc1ccc2c(c1)c(OC(C)C)c(C(N)=O)[s+]2[O-] (stereo not given) [listing 2 of 2 here]
- inhibition in vivo at 50 mg/kg (Rattus norvegicus [7]): 83%
- IC50 [8]: 5.7 µM
- IC50 [9]: 9.6 µM
- IC50 [10]: 4 µM

Compound: CC(C)Oc1c(C(N)=O)sc2ccc(O)cc12
- IC50 [11]: 3.5 µM
- inhibition at 50 µM [12]: 91%
- IC50 [10]: 6.4 µM
- IC50 [13]: 3.3 µM

Compound: COc1ccc2sc(C(=O)Nc3ccccc3)c(OC(C)C)c2c1
- inhibition at 100 µM [5]: 12%

Compound: CC(C)Oc1c(C(N)=O)oc2ccc(Cl)cc12
- inhibition at 100 µM [5]: 52%

Compound: COc1ccc2sc(C(N)=O)c(Oc3ccccc3)c2c1
- inhibition at 100 µM [5]: 59%

Compound: COc1ccc2c(c1)c(OC(C)C)c(C(=O)Nc1ccccc1)[s+]2[O-] (stereo not given)
- inhibition at 100 µM [14]: < 4%

Compound: COc1ccc2sc(C(=O)Nc3ccccc3C(=O)O)c(OC(C)C)c2c1
- inhibition at 100 µM [5]: 35%

Compound: COc1ccc2sc(C(=O)NCc3ccccc3)c(OC(C)C)c2c1
- inhibition at 100 µM [15]: 35%

Compound: COc1ccc2sc(C(N)=O)c(SCCN)c2c1
- inhibition at 33 µM [16]: 0%

Compound: CC(C)Oc1c(C(N)=O)sc2ccc(N)cc12
- inhibition at 100 µM [5]: 49%

Compound: COc1ccc2sc(C(=O)Nc3ccc(C(=O)O)cc3)c(OC(C)C)c2c1
- IC50 [10]: 50 µM

Compound: CC(C)Sc1c(C(N)=O)sc2ccccc12
- inhibition at 100 µM [5]: 34%

Compound: COc1ccc2sc(C(=O)NCCCCC(=O)O)c(OC(C)C)c2c1
- inhibition at 100 µM [5]: 9%

Compound: CCNC(=O)c1ccc2ccc(OC)cc2c1OC(C)C
- inhibition at 100 µM [5]: 73%

Compound: CC(C)Oc1c(C(N)=O)sc2ccc(Cl)cc12
- inhibition at 100 µM [5]: 72%

Compound: COc1ccc2oc(C(N)=O)c(OC(C)C)c2c1
- IC50 [11]: 5 µM
- IC50 [10]: 14 µM
- IC50 [13]: 7.9 µM

Compound: CC(C)Oc1c(C(N)=O)[s+]([O-])c2ccc(O)cc12 (stereo not given)
- IC50 [8]: 2.7 µM
- IC50 [9]: 5 µM

Compound: COc1ccc2sc(C(N)=O)c(SC)c2c1
- inhibition at 100 µM [5]: 81%

Compound: COc1ccc2c(c1)c(OC(C)C)c(C(=O)NCc1ccccc1)[s+]2[O-] (stereo not given)
- inhibition at 100 µM [5]: 15%

Compound: COc1ccc2[nH]c(C(N)=O)c(OC(C)C)c2c1
- inhibition at 50 µM [17]: 83%
- IC50 [11]: 2.5 µM
- inhibition at 50 µM [12]: 89%
- IC50 [10]: 8 µM
- IC50 [13]: 7.9 µM

Compound: CC(C)Oc1c(C(N)=O)ccc2ccccc12
- inhibition at 100 µM [5]: < 4%

Compound: COc1ccc2sc(C(=O)NC(C)C)c(SC(C)C)c2c1
- inhibition at 33 µM [16]: 22%

Compound: CC(C)Oc1c(C(N)=O)[s+]([O-])c2ccccc12 (stereo not given)
- inhibition at 100 µM [18]: < 4%

Compound: COc1ccc2c(OC(C)C)c(C(N)=O)sc2c1
- inhibition at 100 µM [5]: 24%

Compound: COc1ccc2sc(C(N)=O)c(OCc3ccccc3)c2c1
- inhibition at 100 µM [5]: 57%

Compound: CNC(=O)c1sc2ccc(OC)cc2c1OC(C)C
- Inhibition [19]: 85%
- IC50 [11]: 6.6 µM
- Inhibition [20]: 83%
- IC50 [10]: 15 µM
- IC50 [13]: 1.4 µM

Compound: COc1ccc2oc(C(=O)Nc3ccccc3)c(OC(C)C)c2c1
- inhibition at 100 µM [5]: < 4%
